PG9 Ab binder = small molecules binding HIV-1 gp120 antibody PG9. AID 624416. 0.43% of 360,000 active. TR-FRET gp120-PG9 antibody binding. inhibition, % at 6.7 µM; in the data active = inhibition above about 8.5%
UCH37 DUB inh = inhibitors of human deubiquitinating enzyme UCH37; Q9Y5K5; 0.33% of 330,000 active; purified proteasome/UCH37, Ub-AMC cleavage fluorescence; inhibition, % (test concentration not listed); AID 588478;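 active = mean inhibition over replicate wells above about 20%, limit read from the data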;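 note: 0% = compound-free wells with enzyme and 100% = wells lacking proteasome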
Target sequence (Q9Y5K5 whole entry, looked up): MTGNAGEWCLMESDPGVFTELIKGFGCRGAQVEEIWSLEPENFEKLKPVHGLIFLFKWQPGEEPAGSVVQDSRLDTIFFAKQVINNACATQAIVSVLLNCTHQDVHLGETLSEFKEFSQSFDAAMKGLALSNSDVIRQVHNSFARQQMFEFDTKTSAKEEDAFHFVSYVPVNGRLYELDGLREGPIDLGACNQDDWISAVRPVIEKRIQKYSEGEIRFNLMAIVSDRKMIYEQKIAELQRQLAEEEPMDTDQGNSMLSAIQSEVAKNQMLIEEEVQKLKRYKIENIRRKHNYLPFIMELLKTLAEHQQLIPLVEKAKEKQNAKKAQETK
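Test system – human UCH37 enzyme supplied as purified proteasome complex · Incubation – 30 min preincubation with enzyme, 25 min cleavage at room temperature · Detection – AMC fluorescence from Ub-AMC cleavage, excitation 355 nm, emission 460 nm · Benchmarks – no-proteasome wells (full inhibition) and compound-free wells (no inhibition)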
MIN6 prolif-1 = induces beta-cell replication in MIN6 cells; 0.29% of 330,000 active; MIN6 cells proliferation, ATPlite luminescence, 48 h; cells starved in 0.2% serum; 100% = growth in 10% serum; AID 2380; proliferation, % at 10 µM;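 active = compounds whose signal lies at least 3.5 SD above the mean of all wells on their plate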;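 note: 0% = DMSO-treated cells in low-serum medium and 100% = 10% serum control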
Yeast superoxide = caloric restriction mimetics inhibiting age-related superoxide in yeast; S. cerevisiae aged cells, superoxide DHE fluorescence; hits give low values; superoxide response (% of plate mean), % at 10 µM; 0.18% of 330,000 active;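 active = superoxide response under a set limit, about three screen SD below normal, cut at about 65% in these data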;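 note: yeast aged for seven days with compound at 30 °C before DHE staining; 100% = average MFI of all compound-treated wells on the plate with controls excluded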
Rev-erbA mod = modulates human Rev-erb alpha binding to DNA; Rev-erbα–FITC-DNA binding, fluorescence polarization, 90 min; activity, % at 10 µM; 0.79% of 370,000 active;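 active = activity above about 14%, limit read from the data; passing the limit was not always enough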;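 note: 0% = DMSO wells with 35 nM protein and 100% = DMSO wells with 750 nM protein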
Rce1 inhib = blocks yeast Ras-converting enzyme | Q03530 | yeast membranes, quenched prenylated peptide cleavage fluorescence | calls only | 0.27% of 290,000 active;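 active = fall in fluorescence gain of 50% or more versus controls, with final raw signal at or below 3038400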;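 note: plate controls were neutral control wells for no effect and wells lacking membranes for full effect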
Target sequence (Q03530 whole entry, looked up): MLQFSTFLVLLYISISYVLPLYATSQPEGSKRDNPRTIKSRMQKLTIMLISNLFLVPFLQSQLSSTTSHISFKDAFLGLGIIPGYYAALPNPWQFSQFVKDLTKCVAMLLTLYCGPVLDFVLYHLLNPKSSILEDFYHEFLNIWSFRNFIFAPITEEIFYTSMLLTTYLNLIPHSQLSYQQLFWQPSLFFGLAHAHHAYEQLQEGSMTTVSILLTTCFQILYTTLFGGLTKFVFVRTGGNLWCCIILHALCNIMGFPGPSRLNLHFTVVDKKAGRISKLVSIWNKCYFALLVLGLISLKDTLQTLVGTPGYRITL
MIN6 prolif-2 = confirmation of inducers of beta-cell replication in MIN6 cells; shares compounds with MIN6 prolif-1; proliferation increase, % at 50 µM; 920 tested, under 10 active; MIN6 beta-cell proliferation, ATPlite luminescence, 48 h; cells kept in 0.2% serum; scaled between 0.2% and 10% serum;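 active = proliferation increase above 40% at any of the four tested concentrations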
Starred values were filed as active, the others as inactive. Rows were chosen to be rich in hits. Some 1.9% of all compounds tested hit in one or more screens of this group.

Results for CC(=NNC(=O)c1cccc(Br)c1)C1CC2CCC1C2 (centres undefined) ?
UCH37 DUB inh: 5

How did S=c1[nH]nc(CN2CCCCC2)n1Cc1ccccc1 do in these assays?
PG9 Ab binder: 2; UCH37 DUB inh: -1; MIN6 prolif-1: 8.0*; Yeast superoxide: 88; Rev-erbA mod: -2; Rce1 inhib: inactive; MIN6 prolif-2: 2

How did O=C(NN=C/C=C/c1ccccc1[N+](=O)[O-])c1cccs1 do in these assays?
UCH37 DUB inh: 9

How did CCNC(=O)c1cc2c(=O)n3cccc(C)c3nc2n(Cc2ccc(C)cc2)c1=N do in these assays?
PG9 Ab binder: 0; UCH37 DUB inh: -474; MIN6 prolif-1: -3; Yeast superoxide: 118; Rev-erbA mod: 0; Rce1 inhib: inactive

What do the screens show for `CN=c1scc(-c2ccc(F)cc2)n1N=Cc1ccc(O)c(O)c1`?
UCH37 DUB inh: 1

How did O=C(NCc1ccccn1)C1CCC(CNS(=O)(=O)c2cccc3nsnc23)CC1 (centres undefined) do in these assays?
PG9 Ab binder: 1; UCH37 DUB inh: 1; MIN6 prolif-1: 0; Yeast superoxide: 115; Rev-erbA mod: 1; Rce1 inhib: inactive

Results for CC1CCN(CC(=O)Nc2nc(-c3ccccc3)cs2)CC1 ?
PG9 Ab binder: 1; UCH37 DUB inh: 2; MIN6 prolif-1: 6.2*; Yeast superoxide: 104; Rev-erbA mod: -3; Rce1 inhib: inactive; MIN6 prolif-2: -6

How did O=C1CSC(c2ccc(Cl)cc2)N1Nc1nc(N2CCOCC2)nc(N2CCOCC2)n1 (centres undefined) do in these assays?
PG9 Ab binder: -1; UCH37 DUB inh: -1; MIN6 prolif-1: 9.7*; Yeast superoxide: 95; Rev-erbA mod: 7; Rce1 inhib: inactive; MIN6 prolif-2: -4

How did CCCCOc1ccc(-c2c(C#N)c(N)nc(SCC(N)=O)c2C#N)cc1 do in these assays?
PG9 Ab binder: -2; UCH37 DUB inh: -2; MIN6 prolif-1: -4; Yeast superoxide: 108; Rev-erbA mod: -2; Rce1 inhib: inactive

How did CCOC(=O)c1c(C)nc2sc3c(c2c1-c1ccc(OC)cc1)NC(c1ccccc1)NC3=O (centres undefined) do in these assays?
PG9 Ab binder: 1; UCH37 DUB inh: -8; MIN6 prolif-1: 9.2*; Yeast superoxide: 100; Rev-erbA mod: 18; Rce1 inhib: inactive; MIN6 prolif-2: 8

What do the screens show for `CSc1ccc(C=NNC(=O)c2cccs2)cc1`?
UCH37 DUB inh: -11

How did COc1ccccc1CCN1CCCC(CN(C)CC(C)(C)CO)C1 (centres undefined) do in these assays?
PG9 Ab binder: 1; UCH37 DUB inh: 2; MIN6 prolif-1: 0; Yeast superoxide: 97; Rev-erbA mod: 3; Rce1 inhib: inactive

Results for O=C1CCCN1c1ccc(Br)cc1 ?
PG9 Ab binder: 0; UCH37 DUB inh: 4; MIN6 prolif-1: 7.2*; Yeast superoxide: 85; Rev-erbA mod: 0; Rce1 inhib: inactive; MIN6 prolif-2: -2

What do the screens show for `CCOC(=O)Cn1cc(C=NNC(=O)c2cc3ccccc3o2)c2ccccc21`?
UCH37 DUB inh: -27

Results for O=C(Cn1nnc2c(cnn2-c2ccccc2)c1=O)NCc1cccs1 ?
PG9 Ab binder: -2; UCH37 DUB inh: -22; MIN6 prolif-1: 0; Yeast superoxide: 92; Rev-erbA mod: -6; Rce1 inhib: inactive

How did CCOC(=O)C(CC)(CC)C(C)=NNC(=O)CC#N do in these assays?
UCH37 DUB inh: 4

How did O=C(O)C1CCCCC1C(=O)NCCCCc1ccccc1 (centres undefined) do in these assays?
PG9 Ab binder: 1; UCH37 DUB inh: 0; MIN6 prolif-1: -3; Yeast superoxide: 109; Rev-erbA mod: 1; Rce1 inhib: inactive

What do the screens show for `CC1CCCCN1c1ncnc(N)c1[N+](=O)[O-]` (centres undefined)?
PG9 Ab binder: -1; UCH37 DUB inh: 3; MIN6 prolif-1: 8.8*; Yeast superoxide: 81; Rev-erbA mod: 5; Rce1 inhib: inactive; MIN6 prolif-2: 12

How did COCCc1ncc(CN2CCCCC2C(=O)Nc2ccc(Oc3ccccc3)nc2)cn1 (centres undefined) do in these assays?
PG9 Ab binder: 0; UCH37 DUB inh: 1; MIN6 prolif-1: 10*; Yeast superoxide: 102; Rev-erbA mod: 4; Rce1 inhib: inactive; MIN6 prolif-2: -2

What do the screens show for `CCNC(=O)COC(=O)c1ccc(S(=O)(=O)N2CCCCCC2)cc1`?
PG9 Ab binder: -2; UCH37 DUB inh: 3; MIN6 prolif-1: 5.4*; Yeast superoxide: 97; Rev-erbA mod: -5; Rce1 inhib: inactive; MIN6 prolif-2: 0

How did CCN1CCN(C(=O)C2CCN(S(=O)(=O)c3ccc(Br)cc3)CC2)CC1 do in these assays?
PG9 Ab binder: -2; UCH37 DUB inh: 3; MIN6 prolif-1: -5; Yeast superoxide: 102; Rev-erbA mod: 0; Rce1 inhib: inactive

What do the screens show for `COc1ccc(CC(=O)NN=Cc2cc(Br)c(O)c(Br)c2)cc1`?
UCH37 DUB inh: -19

Results for CN(C)c1ccc(C=Nc2cc(-c3ccccc3)nn2-c2ccccc2)cc1 ?
UCH37 DUB inh: 2

Results for CC1(C)CN(c2ccc(C(=O)c3ccccc3)cc2)C1=O ?
PG9 Ab binder: -2; UCH37 DUB inh: 0; MIN6 prolif-1: 7.8*; Yeast superoxide: 110; Rev-erbA mod: 11; Rce1 inhib: inactive; MIN6 prolif-2: -1

Results for Cc1ccc(S(=O)(=O)/N=C2/NC(=O)/C(=C/c3cc([N+](=O)[O-])ccc3O)S2)cc1 ?
PG9 Ab binder: 2; MIN6 prolif-1: 2; Yeast superoxide: 106; Rev-erbA mod: 1; Rce1 inhib: inactive

What do the screens show for `Oc1ccc(Br)cc1C=NNc1ncc(-c2ccccc2)cn1`?
UCH37 DUB inh: 4

What do the screens show for `COc1ccc(NC(=O)CN(C)C(=O)CN2C(=O)NC3(CCCC3)C2=O)cc1`?
PG9 Ab binder: -3; MIN6 prolif-1: 16*; Yeast superoxide: 106; Rev-erbA mod: 0; Rce1 inhib: inactive; MIN6 prolif-2: -2

Results for Cc1nc(C)c(-c2ccc(SCC(=O)Nc3ccccc3)nn2)s1 ?
PG9 Ab binder: 0; UCH37 DUB inh: 2; MIN6 prolif-1: -1; Yeast superoxide: 97; Rev-erbA mod: -3; Rce1 inhib: inactive

How did S=c1[nH]nc(-c2ccco2)n1N=Cc1ccccc1 do in these assays?
UCH37 DUB inh: 7

What do the screens show for `CCOc1ncccc1C(=O)OC(C)C(=O)Nc1ccc(N2CCOCC2)cc1` (centres undefined)?
PG9 Ab binder: -1; UCH37 DUB inh: 2; MIN6 prolif-1: 10*; Yeast superoxide: 103; Rev-erbA mod: 3; MIN6 prolif-2: 4

How did COc1nc(N)nc(N)c1NS(=O)(=O)c1ccc(C)cc1 do in these assays?
PG9 Ab binder: -1; UCH37 DUB inh: 0; MIN6 prolif-1: 9.8*; Yeast superoxide: 93; Rev-erbA mod: -5; MIN6 prolif-2: 0

What do the screens show for `O=C(O)C1CCCCC1C(=O)NCCCc1ccccc1` (centres undefined)?
PG9 Ab binder: 1; UCH37 DUB inh: 2; MIN6 prolif-1: 9.0*; Yeast superoxide: 97; Rev-erbA mod: -3; Rce1 inhib: inactive; MIN6 prolif-2: -3
